From ChEMBL document CHEMBL4368930, “Synthesis and anti-HSV activity of tricyclic penciclovir and hydroxybutylguanine derivatives” (Bioorg Med Chem, 2019)

Experiments:
HL-60 = experiment: Cytostatic activity against human HL60 cells; assay type: ADME, cell-based
CAPAN-1 = experiment: Cytostatic activity against human Capan1 cells; assay type: ADME, cell-based
[1] = Cytostatic activity against human DND41 cells; assay type: ADME, cell-based
TERT-RPE1 = experiment: Cytostatic activity against human hTERT-RPE1 cells; assay type: ADME, cell-based; settings: RPE-1
How it was run: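 Cell proliferation was measured against the number of cells in untreated controls.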

Human alphaherpesvirus 3 [2] = experiment: Antiviral activity against Varicella-zoster virus Oka harboring thymidine kinase infected in HEL cells assessed as reduction in virus plaque formation; assay type: functional, organism-based; settings: Human alphaherpesvirus 3, Oka
Human betaherpesvirus 5 [3] = experiment: Antiviral activity against Human cytomegalovirus AD169 assessed as reduction in virus-induced cytopathogenicity by microscopic analysis; assay type: functional, organism-based; settings: Human betaherpesvirus 5, strain AD169
[4] = Cytostatic activity against human HAP1 cells; assay type: ADME, cell-based
NCI-H460 = experiment: Cytostatic activity against human NCI-H460 cells; assay type: ADME, cell-based
Z-138 = experiment: Cytostatic activity against human Z138 cells; assay type: ADME, cell-based
Human alphaherpesvirus 1 [5] = experiment: Antiviral activity against herpes simplex virus 1 KOS infected in HEL cells assessed as reduction in virus-induced cytopathogenicity by microscopic analysis; assay type: functional, organism-based; settings: Human alphaherpesvirus 1, strain KOS
Human alphaherpesvirus 2 = experiment: Antiviral activity against herpes simplex virus 2 G infected in HEL cells assessed as reduction in virus-induced cytopathogenicity by microscopic analysis; assay type: functional, organism-based; settings: Human alphaherpesvirus 2, G
How it was run: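 Confluent cell monolayers were inoculated with 100 CCID50 of virus or 20 PFU. After a 1–2 h adsorption, residual virus was removed and cultures were incubated with the test compounds at 200, 40, 8, 1.6 and 0.32 μM. Cytopathicity was scored once it was complete in untreated infected controls.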

Human betaherpesvirus 5 [6] = experiment: Antiviral activity against Human cytomegalovirus Davis assessed as reduction in virus-induced cytopathogenicity by microscopic analysis; assay type: functional, organism-based; settings: Human betaherpesvirus 5, Davis
Human alphaherpesvirus 1 [7] = experiment: Antiviral activity against thymidine kinase deficient and aciclovir resistant herpes simplex virus 1 KOS infected in HEL cells assessed as reduction in virus-induced cytopathogenicity by microscopic analysis; assay type: functional, organism-based; settings: Human alphaherpesvirus 1, strain KOS
K562 = experiment: Cytostatic activity against human K562 cells; assay type: ADME, cell-based
Human alphaherpesvirus 3 [8] = experiment: Antiviral activity against thymidine kinase deficient Varicella-zoster virus 07-1 infected in HEL cells assessed as reduction in virus plaque formation; assay type: functional, organism-based; settings: Human alphaherpesvirus 3, 07-1, HEL
[9] = Cytotoxicity against HEL cells assessed as effect on cell morphology at 0.32 to 200 uM by microscopic analysis; assay type: cell-based; settings: human

Row | SMILES | IC50 (HL-60) | IC50 (CAPAN-1) | IC50 [1] | IC50 (TERT-RPE1) | EC50 (Human alphaherpesvirus 3 [2]) | EC50 (Human betaherpesvirus 5 [3]) | IC50 [4] | IC50 (NCI-H460) | IC50 (Z-138) | EC50 (Human alphaherpesvirus 1 [5]) | EC50 (Human alphaherpesvirus 2) | EC50 (Human betaherpesvirus 5 [6]) | EC50 (Human alphaherpesvirus 1 [7]) | IC50 (K562) | EC50 (Human alphaherpesvirus 3 [8]) | MCC at up to 200 µM [9]
1 | Nc1nc2c(ncn2CCCCO)c(=O)[nH]1 | > 100 µM | 72.7 µM | > 100 µM | > 100 µM | 76.5 µM | > 100 µM | > 100 µM | > 100 µM | > 100 µM | 1.5 µM | 2.1 µM | > 100 µM | 10 µM | > 100 µM | > 100 µM | > 100 µM
2 | O=c1c2ncn(CCC(CO)CO)c2nc2[nH]c(-c3ccc(Oc4ccccc4)cc3)cn12 | 63.3 µM | 46.4 µM | 90.4 µM | 16.9 µM | 62.8 µM | > 100 µM | 44 µM | 47.2 µM | > 100 µM | > 100 µM | > 100 µM | > 100 µM | > 100 µM | > 100 µM | > 100 µM | > 100 µM
3 | Nc1nc2c(ncn2CCC(CO)CO)c(=O)[nH]1 [PENCICLOVIR] | > 100 µM | 93 µM | > 100 µM | > 100 µM | 3.5 µM | > 100 µM | > 100 µM | > 100 µM | > 100 µM | 0.8 µM | 0.2 µM | > 100 µM | 0.2 µM | > 100 µM | 33.4 µM | > 100 µM
